The target in test [1] is Prostaglandin G/H synthase 1 (Ovis aries) (UniProt P05979). Kind of test: Inhibitory concentration against ovine cyclooxygenase-1 evaluated by enzyme linked immunosorbent assay.
The subject of test [2] is MCF7. Nature of the test: Effective concentration against human ER positive MCF-7 breast cancer cell line evaluated by luciferase assay. It is filed as functional, cell-based. The essentials: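 ER-positive MCF-7 cells stably transfected with the ERE_wtc-luc reporter plasmid (MCF-7 2a). Cells were exposed to the compound over a concentration range. ER binding to the estrogen response element drives luciferase expression, which was measured to build concentration–activation curves relative to estradiol. EC50 was taken from these curves.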

The subject of test [3] is MCF7. Kind of test: Treatment upon control (T/C) against hormone dependent MCF-7 breast cancer cells at 10 uM concentration. The note with it: Homo sapiens.

These results are taken from ChEMBL document CHEMBL1141119, “Synthesis and pharmacological evaluation of 1H-imidazoles as ligands for the estrogen receptor and cytotoxic inhibitors of the cyclooxygenase” (J Med Chem, 2005).

Some results are limits rather than exact numbers.

As a reminder, the IC50 is the midpoint of a concentration-inhibition curve. In general, EC50 refers to the concentration giving half of the maximal effect. A high value points to lower potency in that assay. Regarding `CCc1c(-c2ccc(O)cc2)nc(-c2ccc(O)cc2)n1-c1ccc(O)cc1`, the IC50 in test [1] is more than 200 µM. In the test with MCF7 [2], a half-maximal effect (EC50) was put at 77 nM. As a reminder, the T/C is the ratio of treated to control. In turn, `Oc1ccc(-c2nc(-c3ccc(O)cc3Cl)cn2-c2ccc(O)cc2)cc1` displayed a T/C at 10 µM in the test on MCF7 [3] of 50%. Moreover, 8.4 µM corresponded to half-maximal inhibition in test [1] (IC50).

Compound `Oc1ccc(-n2cc(-c3ccc(O)cc3Cl)nc2-c2ccc(O)cc2Cl)cc1` showed a T/C at 10 µM in the test with MCF7 [3] of 0%. This compound came in with an IC50 in test [1] of 8.4 µM. In test [1], `Oc1ccc(-c2cn(-c3ccc(O)cc3)c(-c3ccc(O)cc3)n2)cc1` had an IC50 of 12.2 µM. Consider `C[C@]12CC[C@@H]3c4ccc(O)cc4CC[C@H]3[C@@H]1CC[C@@H]2O` [ESTRADIOL], for which the EC50 in the test with MCF7 [2] was found to be 0.08 nM.
